In ChEMBL document CHEMBL1137715, “A facile synthesis of alpha,alpha'-(EE)-bis(benzylidene)-cycloalkanones and their antitubercular evaluations” (2009) one finds MIC and Activity data, which are given here for 20 molecules.

The test system of assay [1] is Mycobacterium tuberculosis. The assay is described as follows: Antitubercular activity against Mycobacterium tuberculosis H37Rv after 24 hrs by agar microdilution method. In kind it is functional. The method in brief: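 Agar microdilution on M. tuberculosis H37Rv. Two-fold compound dilutions were made in 7H10 agar with OADC. Inoculum came from L–J medium, harvested in 0.85% saline with 0.05% Tween-80. Slants were held 24 h at 37 °C, then streaked with 5×10^4 bacilli per tube and incubated at 37 °C for 30 days. MIC was the concentration giving complete colony inhibition versus medium-only control.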

The subject of assay [2] is Escherichia coli. In words: Antimicrobial activity against Escherichia coli ATCC 9637 after 24 hrs by standard microbroth dilution technique. In kind it is functional, organism-based. On the technique in general: In broth dilution the organism is exposed to a series of concentrations in liquid medium.
Assay [3] deals with Staphylococcus aureus. The assay is described as follows: Antimicrobial activity against Staphylococcus aureus ATCC 25923 after 24 hrs by standard microbroth dilution technique. In kind it is functional, organism-based.
Assay [4] relates to Candida albicans. In words: Antimicrobial activity against Candida albicans ATCC 1405B after 48 hrs by standard microbroth dilution technique. The class given is functional.
The subject of assay [5] is Mycobacterium tuberculosis. The assay is described as follows: Antitubercular activity against Mycobacterium tuberculosis H37Ra after 5 days by microplate alamar blue assay. In kind it is functional. As to conditions: 120 h. The method in brief:
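Microplate Alamar Blue assay on M. tuberculosis H37Ra. A log-phase culture was diluted to a final OD550 nm of 0.05 in Sauton's medium. Test compounds in DMSO were dispensed into 96-well plates, with two-fold dilutions in the initial screen.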

Assay [6] concerns Candida parapsilosis. In words: Antimicrobial activity against Candida parapsilosis ATCC 22019 after 48 hrs by standard microbroth dilution technique. In kind it is functional. The conditions noted are these: Lodderomyces parapsilosis, ATCC 22019, 48 h.
Assay [7] has as its system Cryptococcus neoformans. In words: Antimicrobial activity against Cryptococcus neoformans after 72 hrs by standard microbroth dilution technique. In kind it is functional.
The test system of assay [8] is Pseudomonas aeruginosa. The assay is described as follows: Antimicrobial activity against Pseudomonas aeruginosa ATCC BAA-427 after 24 hrs by standard microbroth dilution technique. The class given is functional, organism-based.
Assay [9] has as its system Aspergillus fumigatus. The assay is described as follows: Antimicrobial activity against Aspergillus fumigatus after 72 hrs by standard microbroth dilution technique. The class given is functional.
In assay [10] the test system is Klebsiella pneumoniae. In words: Antimicrobial activity against Klebsiella pneumoniae ATCC 27736 after 24 hrs by standard microbroth dilution technique. The class given is functional, organism-based.

The structures appear in SMILES notation. In brackets after ≈: the same amount, converted by molar mass. Activity calls are given as the source filed them. The calls are words filed in the database; no cut-off is given here.

What is called MIC is the least concentration at which growth counts as inhibited. A higher MIC goes with a less susceptible organism. As for `NNC(=O)c1ccncc1` [ISONIAZID], the MIC in assay [1] is 0.75 µg/mL (≈ 5.47 µM).

In the case of `COc1cc(/C=C2\CCC/C(=C\c3cc(OC)c(OC)c(OC)c3)C2=O)cc(OC)c1OC`, the outcome in [2], in assay [3], in assay [8] and in [10] was inactive. Besides, the MIC is above 12.5 µg/mL in [1]; above 50 µg/mL in assay [4]; above 12.5 µg/mL in [5]; above 50 µg/mL in [6]; above 50 µg/mL in assay [7]; above 50 µg/mL in assay [9].

Regarding `O=[N+]([O-])c1ccc(/C=C2\CCC/C(=C\c3ccc([N+](=O)[O-])cc3)C2O)cc1`, the result in assay [2], in assay [3], in [8] and in assay [10] was inactive. Further, the MIC in [1] is above 12.5 µg/mL; in assay [4] it was above 50 µg/mL; in assay [5] it was above 12.5 µg/mL; in assay [6], above 50 µg/mL; in assay [7], above 50 µg/mL; in [9] it was above 50 µg/mL.

`COc1ccc(/C=C2\CCCC/C(=C\c3ccc(OC)cc3)C2=O)cc1`: the outcome in assay [2], in assay [3], in assay [8] and in assay [10] was inactive. Further, the MIC in assay [1] was above 12.5 µg/mL; in assay [4], above 50 µg/mL; in assay [5] it was 6.25 µg/mL (≈ 17.9 µM); in assay [6] it was above 50 µg/mL; in assay [7], above 50 µg/mL; in assay [9] it was above 50 µg/mL.

As for `COc1ccc(/C=C2\CCCC/C(=C\c3ccc(OC)c(OC)c3)C2=O)cc1OC`, the outcome in [2], in assay [3], in [8] and in assay [10] was inactive. Also, the MIC in assay [1] was above 12.5 µg/mL; in assay [4], above 50 µg/mL; in assay [5], above 12.5 µg/mL; in assay [6] it was above 50 µg/mL; in assay [7], above 50 µg/mL; in assay [9], above 50 µg/mL.

`O=C1/C(=C/c2ccccc2)CCC/C1=C\c1ccccc1` [2,6-DIBENZYLIDENECYCLOHEXANONE]: the outcome in assay [2], in assay [3], in assay [8] and in assay [10] was inactive. Also, the MIC in assay [1] was 6.25 µg/mL (≈ 22.8 µM); in assay [4], above 50 µg/mL; in assay [5], above 12.5 µg/mL; in [6], above 50 µg/mL; in assay [7], above 50 µg/mL; in assay [9] it was above 50 µg/mL.

Turning to `OC1/C(=C/c2ccc(Br)cc2)CCC/C1=C\c1ccc(Br)cc1` (configuration not stated), the outcome in assay [2], in assay [3], in assay [8] and in [10] was inactive. Also, the MIC in assay [1] is 12.5 µg/mL (≈ 28.8 µM); in assay [4], above 50 µg/mL; in [5] it was above 12.5 µg/mL; in [6], above 50 µg/mL; in [7], above 50 µg/mL; in [9], above 50 µg/mL.

Take `O=C1/C(=C/c2ccc3ccccc3c2)CCC/C1=C\c1ccc2ccccc2c1`: the outcome in assay [2], in [3], in assay [8] and in assay [10] was inactive. Further, the MIC in [1] is above 12.5 µg/mL; in assay [4], above 50 µg/mL; in assay [5], above 12.5 µg/mL; in [6], above 50 µg/mL; in [7] it was above 50 µg/mL; in assay [9] it was above 50 µg/mL.

For `O=C1CCCCC1C(O)c1ccc([N+](=O)[O-])cc1` (configuration not stated), the result in assay [2], in assay [3], in assay [8] and in assay [10] was inactive. Moreover, the MIC is 12.5 µg/mL (≈ 50.1 µM) in [1]; above 50 µg/mL in [4]; above 12.5 µg/mL in assay [5]; above 50 µg/mL in assay [6]; above 50 µg/mL in assay [7]; above 50 µg/mL in [9].

On to `O=C1/C(=C/c2ccc([N+](=O)[O-])cc2)CCC/C1=C\c1ccc([N+](=O)[O-])cc1`, for which the result in assay [2], in assay [3], in [8] and in assay [10] was inactive. Moreover, the MIC in assay [1] was 12.5 µg/mL (≈ 34.3 µM); in [4], above 50 µg/mL; in [5], 3.12 µg/mL (≈ 8.56 µM); in assay [6] it was above 50 µg/mL; in assay [7], above 50 µg/mL; in assay [9], above 50 µg/mL.

`O=C1/C(=C/c2ccc(Cl)cc2)CCC/C1=C\c1ccc(Cl)cc1`: the outcome in assay [2], in assay [3], in assay [8] and in assay [10] was inactive. Further, the MIC in [1] was above 12.5 µg/mL; in [4], above 50 µg/mL; in assay [5], above 12.5 µg/mL; in [6], above 50 µg/mL; in assay [7], above 50 µg/mL; in assay [9], above 50 µg/mL.

With `O=C1/C(=C/c2ccc(Cl)cc2)CCCC/C1=C\c1ccc(Cl)cc1`, the outcome in assay [2], in assay [3], in assay [8] and in assay [10] was inactive. Further, the MIC in assay [1] is above 12.5 µg/mL; in assay [4], above 50 µg/mL; in assay [5], above 12.5 µg/mL; in assay [6], above 50 µg/mL; in assay [7] it was above 50 µg/mL; in assay [9] it was above 50 µg/mL.

In the case of `O=C1CCCCC1C(O)c1cccc([N+](=O)[O-])c1` (configuration not stated), the result in [2], in [3], in assay [8] and in [10] was inactive. In addition, the MIC is 12.5 µg/mL (≈ 50.1 µM) in assay [1]; above 50 µg/mL in assay [4]; above 12.5 µg/mL in assay [5]; above 50 µg/mL in assay [6]; above 50 µg/mL in assay [7]; above 50 µg/mL in assay [9].

Regarding `O=C1CCCCC1C(O)c1ccc(Br)cc1` (configuration not stated), the result in assay [2], in assay [3], in assay [8] and in assay [10] was inactive. For the same molecule, the MIC in assay [1] is 12.5 µg/mL (≈ 44.1 µM); in assay [4], above 50 µg/mL; in assay [5] it was above 12.5 µg/mL; in assay [6], above 50 µg/mL; in assay [7] it was above 50 µg/mL; in assay [9] it was above 50 µg/mL.

For `O=C1/C(=C/c2ccc(F)cc2)CCC/C1=C\c1ccc(F)cc1`, the outcome in [2], in assay [3], in assay [8] and in assay [10] was inactive. The MIC in [1] is above 12.5 µg/mL; in assay [4] it was above 50 µg/mL; in assay [5] it was 12.5 µg/mL (≈ 40.3 µM); in assay [6], above 50 µg/mL; in assay [7] it was above 50 µg/mL; in assay [9], above 50 µg/mL.

For `O=C1/C(=C/c2ccc(Br)cc2)CCCC/C1=C\c1ccc(Br)cc1`, the outcome in assay [2], in [3], in [8] and in assay [10] was inactive. In addition, the MIC in assay [1] is above 12.5 µg/mL; in assay [4], above 50 µg/mL; in assay [5], above 12.5 µg/mL; in assay [6], above 50 µg/mL; in assay [7] it was above 50 µg/mL; in assay [9] it was above 50 µg/mL.

As for `COc1ccc(/C=C2\CCC/C(=C\c3ccc(OC)c(OC)c3)C2=O)cc1OC`, the result in assay [2], in assay [3], in [8] and in assay [10] was inactive. In addition, the MIC in assay [1] is above 12.5 µg/mL; in assay [4], above 50 µg/mL; in [5], above 12.5 µg/mL; in assay [6] it was above 50 µg/mL; in assay [7], above 50 µg/mL; in [9], above 50 µg/mL.

As to `O=C1/C(=C/c2ccc(OCc3ccccc3)cc2)CCC/C1=C\c1ccc(OCc2ccccc2)cc1`, the result in assay [2], in assay [3], in assay [8] and in assay [10] was inactive. Besides, the MIC in assay [1] is above 12.5 µg/mL; in [4], above 50 µg/mL; in assay [5] it was above 12.5 µg/mL; in assay [6] it was above 50 µg/mL; in [7], above 50 µg/mL; in [9], above 50 µg/mL.

As for `O=C1CCCCC1C(O)c1ccccc1[N+](=O)[O-]` (configuration not stated), the outcome in assay [2], in assay [3], in assay [8] and in [10] was inactive. The MIC in assay [1] is above 12.5 µg/mL; in [4], above 50 µg/mL; in assay [5] it was above 12.5 µg/mL; in assay [6], above 50 µg/mL; in assay [7], above 50 µg/mL; in [9], above 50 µg/mL.

In assay [1], `CC[C@@H](CO)NCCN[C@@H](CC)CO` [ETHAMBUTOL] showed an MIC of 3.25 µg/mL (≈ 15.9 µM).
